Source: ChEMBL document CHEMBL3407339, “A novel series of thiazolyl-pyrazoline derivatives: synthesis and evaluation of antifungal activity, cytotoxicity and genotoxicity” (Eur J Med Chem, 2015)
Values after ≈ are worked out from the molar mass of the structure shown.

Columns and labels:
Candida parapsilosis = assay: Antifungal activity against Candida parapsilosis NRLL Y 12696 after 48 hrs by broth microdilution assay; format: functional; conditions: Lodderomyces parapsilosis, NRLL Y 12696, 48 h
How it was run: (§1)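 Broth microdilution of DMSO stocks serially diluted in sterile water (4 to 0.0039 mg/mL). Yeasts grown on SDA at 37 °C for 24 h, suspended in double-strength PDB at 10⁵ spores/mL. Incubated at 37 °C for 48 h, then sprayed with 0.5% aqueous TTC. MIC = lowest concentration inhibiting visible growth. Ketoconazole reference.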

Candida tropicalis = assay: Antifungal activity against Candida tropicalis NRLL Y 12968 after 48 hrs by broth microdilution assay; format: functional; conditions: NRLL Y 12968, 48 h; how it was run: as §1
Candida albicans = assay: Antifungal activity against Candida albicans ATCC 90028 after 48 hrs by broth microdilution assay; format: functional; conditions: ATCC 90028, 48 h; how it was run: as §1
Aspergillus parasiticus = assay: Antifungal activity against Aspergillus parasiticus NRRL 465 after 72 hrs by broth microdilution assay; format: functional; conditions: NRRL 465, 72 h
How it was run: (§2)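 Compounds dissolved in DMSO, diluted in sterile distilled water from 4 to 0.0039 mg/mL. Molds grown on PDA at 25 °C for 5 days, suspended in double-strength PDB at 10⁵ spores/mL. Incubated at 25 °C for 72 h; mycelial growth read under stereo microscope. MIC = lowest concentration inhibiting visible growth. Ketoconazole reference.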

[Candida] zeylanoides = Antifungal activity against Candida zeylanoides NRLL Y 1774 after 48 hrs by broth microdilution assay; format: functional; conditions: Dujonia zeylanoides, NRLL Y 1774, 48 h; how it was run: as §1
Aspergillus flavus = assay: Antifungal activity against Aspergillus flavus NRRL 980 after 72 hrs by broth microdilution assay; format: functional; conditions: NRRL 980, 72 h; how it was run: as §2
Fusarium solani = assay: Antifungal activity against Fusarium solani NRRL 13414 after 72 hrs by broth microdilution assay; format: functional; conditions: NRRL 13414, 72 h; how it was run: as §2
Aspergillus niger = assay: Antifungal activity against Aspergillus niger ATCC 1094 after 72 hrs by broth microdilution assay; format: functional; conditions: ATCC 1094, 72 h; how it was run: as §2
Nakaseomyces glabratus = assay: Antifungal activity against Candida glabrata clinical isolate after 48 hrs by broth microdilution assay; format: functional; how it was run: as §1
[1] = Cytotoxicity against mouse NIH/3T3 cells after 24 hrs by XTT assay; format: cell-based; conditions: NIH3T3, 24 h
How it was run: (§3)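 A549 cells in RPMI and NIH/3T3 cells in DMEM, each with fetal calf serum, antibiotics and 7.5% NaHCO₃, at 37 °C, 5% CO₂. Seeded at 20,000 cells/well, 24 h, then compounds added in medium at 500–3.9 doses (final DMSO <0.1%) for 24 h. XTT read after 3 h at 480 nm (ref 680 nm). IC₅₀ by non-linear regression; triplicates; cisplatin control.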

A549 = assay: Antiproliferative activity against human A549 cells after 24 hrs by XTT assay; format: functional, cell-based; conditions: A549, 24 h; how it was run: as §3
Pichia kudriavzevii = assay: Antifungal activity against Candida krusei NRLL Y 7179 after 48 hrs by broth microdilution assay; format: functional; conditions: NRLL Y 7179, 48 h; how it was run: as §1

SMILES	MIC (Candida parapsilosis) [µg/mL]	MIC (Candida tropicalis) [µg/mL]	MIC (Candida albicans) [µg/mL]	MIC (Aspergillus parasiticus) [µg/mL]	MIC ([Candida] zeylanoides) [µg/mL]	MIC (Aspergillus flavus) [µg/mL]	MIC (Fusarium solani) [µg/mL]	MIC (Aspergillus niger) [µg/mL]	MIC (Nakaseomyces glabratus) [µg/mL]	IC50 [1] [µg/mL]	IC50 (A549) [µg/mL]	MIC (Pichia kudriavzevii) [µg/mL]
Fc1ccc(-c2csc(N3N=C(c4ccc(Cl)s4)CC3c3ccc(F)cc3)n2)cc1 (configuration not stated)	250 (≈ 546 µM)	250 (≈ 546 µM)	250 (≈ 546 µM)	250 (≈ 546 µM)	250 (≈ 546 µM)	125 (≈ 273 µM)	250 (≈ 546 µM)	250 (≈ 546 µM)	250 (≈ 546 µM)	> 500	> 500	250 (≈ 546 µM)
O=[N+]([O-])c1ccc(-c2csc(N3N=C(c4ccc(Cl)s4)CC3c3ccc(F)cc3)n2)cc1 (configuration not stated)	250 (≈ 516 µM)	250 (≈ 516 µM)	250 (≈ 516 µM)	250 (≈ 516 µM)	250 (≈ 516 µM)	250 (≈ 516 µM)	250 (≈ 516 µM)	250 (≈ 516 µM)	125 (≈ 258 µM)	> 500	> 500	250 (≈ 516 µM)
N#Cc1ccc(-c2csc(N3N=C(c4ccc(Cl)s4)CC3c3ccc(F)cc3)n2)cc1 (configuration not stated)	250 (≈ 538 µM)	250 (≈ 538 µM)	250 (≈ 538 µM)	250 (≈ 538 µM)	250 (≈ 538 µM)	250 (≈ 538 µM)	250 (≈ 538 µM)	250 (≈ 538 µM)	125 (≈ 269 µM)	> 500	> 500	250 (≈ 538 µM)
CS(=O)(=O)c1ccc(-c2csc(N3N=C(c4ccc(Cl)s4)CC3c3ccc(F)cc3)n2)cc1 (configuration not stated)	250 (≈ 483 µM)	250 (≈ 483 µM)	250 (≈ 483 µM)	250 (≈ 483 µM)	250 (≈ 483 µM)	250 (≈ 483 µM)	250 (≈ 483 µM)	250 (≈ 483 µM)	250 (≈ 483 µM)	> 500	> 500	250 (≈ 483 µM)
Cc1ccc(-c2csc(N3N=C(c4ccc(Cl)s4)CC3c3ccc(F)cc3)n2)cc1 (configuration not stated)	250 (≈ 551 µM)	250 (≈ 551 µM)	250 (≈ 551 µM)	250 (≈ 551 µM)	250 (≈ 551 µM)	250 (≈ 551 µM)	250 (≈ 551 µM)	250 (≈ 551 µM)	125 (≈ 275 µM)	> 500	> 500	250 (≈ 551 µM)
COc1ccc(-c2csc(N3N=C(c4ccc(Cl)s4)CC3c3ccc(F)cc3)n2)cc1 (configuration not stated)	250 (≈ 532 µM)	250 (≈ 532 µM)	250 (≈ 532 µM)	250 (≈ 532 µM)	250 (≈ 532 µM)	250 (≈ 532 µM)	250 (≈ 532 µM)	250 (≈ 532 µM)	125 (≈ 266 µM)	103 (≈ 219 µM)	> 500	250 (≈ 532 µM)
Fc1ccc(C2CC(c3ccc(Cl)s3)=NN2c2nc(-c3ccc4c(c3)OCO4)cs2)cc1 (configuration not stated)	250 (≈ 517 µM)	250 (≈ 517 µM)	250 (≈ 517 µM)	250 (≈ 517 µM)	250 (≈ 517 µM)	250 (≈ 517 µM)	250 (≈ 517 µM)	250 (≈ 517 µM)	125 (≈ 258 µM)	73.8 (≈ 152 µM)	> 500	250 (≈ 517 µM)
Cc1ccc(C2=NN(c3nc(-c4ccccc4)cs3)C(c3ccc(F)cc3)C2)s1 (configuration not stated)	500 (≈ 1190 µM)	500 (≈ 1190 µM)	500 (≈ 1190 µM)	250 (≈ 596 µM)	500 (≈ 1190 µM)	250 (≈ 596 µM)	250 (≈ 596 µM)	250 (≈ 596 µM)	125 (≈ 298 µM)	> 500	> 500	500 (≈ 1190 µM)
Cc1ccc(C2=NN(c3nc(-c4ccc(F)cc4)cs3)C(c3ccc(F)cc3)C2)s1 (configuration not stated)	250 (≈ 571 µM)	250 (≈ 571 µM)	250 (≈ 571 µM)	250 (≈ 571 µM)	250 (≈ 571 µM)	250 (≈ 571 µM)	250 (≈ 571 µM)	250 (≈ 571 µM)	125 (≈ 286 µM)	> 500	125 (≈ 286 µM)	250 (≈ 571 µM)
Cc1ccc(C2=NN(c3nc(-c4ccc(Cl)cc4)cs3)C(c3ccc(F)cc3)C2)s1 (configuration not stated)	250 (≈ 551 µM)	250 (≈ 551 µM)	250 (≈ 551 µM)	250 (≈ 551 µM)	250 (≈ 551 µM)	250 (≈ 551 µM)	250 (≈ 551 µM)	250 (≈ 551 µM)	125 (≈ 275 µM)	> 500	> 500	250 (≈ 551 µM)
Cc1ccc(C2=NN(c3nc(-c4ccc(Br)cc4)cs3)C(c3ccc(F)cc3)C2)s1 (configuration not stated)	250 (≈ 502 µM)	250 (≈ 502 µM)	250 (≈ 502 µM)	250 (≈ 502 µM)	250 (≈ 502 µM)	250 (≈ 502 µM)	250 (≈ 502 µM)	250 (≈ 502 µM)	125 (≈ 251 µM)	> 500	> 500	250 (≈ 502 µM)
Cc1ccc(C2=NN(c3nc(-c4ccc([N+](=O)[O-])cc4)cs3)C(c3ccc(F)cc3)C2)s1 (configuration not stated)	250 (≈ 538 µM)	250 (≈ 538 µM)	250 (≈ 538 µM)	250 (≈ 538 µM)	250 (≈ 538 µM)	250 (≈ 538 µM)	250 (≈ 538 µM)	250 (≈ 538 µM)	125 (≈ 269 µM)	15.6 (≈ 33.6 µM)	16.7 (≈ 35.9 µM)	250 (≈ 538 µM)
Cc1ccc(-c2csc(N3N=C(c4ccc(C)s4)CC3c3ccc(F)cc3)n2)cc1 (configuration not stated)	500 (≈ 1150 µM)	500 (≈ 1150 µM)	500 (≈ 1150 µM)	250 (≈ 577 µM)	500 (≈ 1150 µM)	250 (≈ 577 µM)	250 (≈ 577 µM)	250 (≈ 577 µM)	250 (≈ 577 µM)	> 500	> 500	500 (≈ 1150 µM)
COc1ccc(-c2csc(N3N=C(c4ccc(C)s4)CC3c3ccc(F)cc3)n2)cc1 (configuration not stated)	500 (≈ 1110 µM)	500 (≈ 1110 µM)	500 (≈ 1110 µM)	250 (≈ 556 µM)	500 (≈ 1110 µM)	250 (≈ 556 µM)	250 (≈ 556 µM)	250 (≈ 556 µM)	250 (≈ 556 µM)	146 (≈ 326 µM)	184 (≈ 408 µM)	500 (≈ 1110 µM)
Cc1ccc(C2=NN(c3nc(-c4ccc5c(c4)OCO5)cs3)C(c3ccc(F)cc3)C2)s1 (configuration not stated)	250 (≈ 539 µM)	250 (≈ 539 µM)	250 (≈ 539 µM)	250 (≈ 539 µM)	250 (≈ 539 µM)	250 (≈ 539 µM)	250 (≈ 539 µM)	250 (≈ 539 µM)	250 (≈ 539 µM)	125 (≈ 270 µM)	173 (≈ 374 µM)	250 (≈ 539 µM)
Cc1ccc(C2=NN(c3nc(-c4ccc(C(F)(F)F)cc4)cs3)C(c3ccc(F)cc3)C2)s1 (configuration not stated)	250 (≈ 513 µM)	250 (≈ 513 µM)	250 (≈ 513 µM)	250 (≈ 513 µM)	250 (≈ 513 µM)	250 (≈ 513 µM)	250 (≈ 513 µM)	250 (≈ 513 µM)	250 (≈ 513 µM)	> 500	> 500	250 (≈ 513 µM)
CC(=O)N1CCN(c2ccc(OCC3COC(Cn4ccnc4)(c4ccc(Cl)cc4Cl)O3)cc2)CC1 (configuration not stated) [KETOCONAZOLE]	15.6 (≈ 29.4 µM)	125 (≈ 235 µM)	62.5 (≈ 118 µM)	7.81 (≈ 14.7 µM)	250 (≈ 470 µM)	15.6 (≈ 29.4 µM)	62.5 (≈ 118 µM)	31.2 (≈ 58.8 µM)	62.5 (≈ 118 µM)	–	–	125 (≈ 235 µM)
